Measured values gathered from unrelated publications.
Each line is one published result; the experiments were not run side by side.
CDK8 with cyclin C: Cyclin-dependent kinase 8, with cyclin C (CDK8, Homo sapiens, UniProt P49336)
CDK8: Cyclin-dependent kinase 8 (CDK8, Homo sapiens, UniProt P49336)

O=C(Nc1cnn(-c2csc(C(=O)NC3COC3)c2)c1)Nc1c(F)cccc1Cl  remaining activity (CDK8 with cyclin C; enzyme activity; inhibitor; 5 µM): 99%
CN1CCN(C(=O)c2ccc3cc(CCNc4ccnc5ccc(C#N)cc45)ccc3c2)CC1  kon (CDK8 with cyclin C; binding; TR-FRET): 878000 M⁻¹ s⁻¹
CS(=O)(=O)N1CCCC(NC(=O)[C@H](CCC2CCCCC2)NC(=O)c2ccc(CNC(=O)c3cnc4ccccn34)cc2)C1 (stereo partly shown)  remaining binding (CDK8; cell-free assay; competition with immobilised ligand; 0.1 µM): 42%
CN1CCC2(CC1)NC(=O)c1c(c3ccc(Cl)c(Cl)c3n1C)C2C#N (racemic)  ΔTm (CDK8; thermal stability; DSF; 10 µM): 1.8 °C
C[C@H](c1ccnc(Nc2nc3ccc(-c4cc(N(C)C)ncn4)cc3[nH]2)c1)N1CCN(C(=O)CC(F)(F)F)CC1  remaining binding (CDK8; cell-free assay; competition with immobilised ligand; 0.1 µM): 96%
CC1(C)NC(=O)c2[nH]c3c(Cl)c(Cl)ccc3c2C1C#N (stereo not shown)  ΔTm (CDK8; thermal stability; DSF; 10 µM): 0.5 °C
CCOc1cc(-c2nncn2C)ccc1Nc1ncc2cc(C)nc(NCC(C)(C)C)c2n1  inhibition (CDK8 with cyclin C; cell-free assay; TR-FRET; 1 µM): ≤ 15%
NS(=O)(=O)c1cc(NC(=O)Cc2ccccc2)ccc1Oc1cccc(Cl)c1  remaining binding (CDK8; cell-free assay; competition with immobilised ligand; 1 µM): 68%
CC(C)(C)c1nc(-c2cccc(NS(=O)(=O)c3c(F)cccc3F)c2F)c(-c2ccnc(N)n2)s1  remaining activity (CDK8 with cyclin C; enzyme activity; inhibitor; radiometric; 1 µM): 109%
Cn1c2c(Cl)c(Cl)ccc2c2cn[nH]c(=O)c21  ΔTm (CDK8; thermal stability; DSF; 10 µM): 1 °C
Cc1c(NC(=O)c2cc(C(N)=O)nc3cc(F)ccc23)c(C(F)(F)F)nn1Cc1ccc(C(C)(C)C)cc1  remaining binding (CDK8; cell-free assay; competition with immobilised ligand; 1 µM): 100%
Cn1c2c(c3ccc(Cl)c(Cl)c31)C(C#N)C1(CCNCC1)NC2=O (racemic)  ΔTm (CDK8; thermal stability; DSF; 10 µM): 2.2 °C
Nc1ncnc2occ(-c3ccc(NC(=O)Nc4cc(C(F)(F)F)ccc4F)cc3)c12  remaining signal (CDK8; cell-free assay; inhibitor; 20 µM): 2%
